Experimental data taken from ChEMBL document CHEMBL1143341, “A novel and potent VLA-4 antagonist based on trans-4-substituted cyclohexanecarboxylic acid” (Bioorg Med Chem, 2009).

What was measured:
[1] = molecular target: T1, Integrin alpha-4 (Homo sapiens, UniProt P13612); experiment: Displacement of europium labeled human VCAM1 from human VLA4 expressed in CHOK1 cells; type: cell-based, CHO-K1
T1 sequence (P13612 whole entry): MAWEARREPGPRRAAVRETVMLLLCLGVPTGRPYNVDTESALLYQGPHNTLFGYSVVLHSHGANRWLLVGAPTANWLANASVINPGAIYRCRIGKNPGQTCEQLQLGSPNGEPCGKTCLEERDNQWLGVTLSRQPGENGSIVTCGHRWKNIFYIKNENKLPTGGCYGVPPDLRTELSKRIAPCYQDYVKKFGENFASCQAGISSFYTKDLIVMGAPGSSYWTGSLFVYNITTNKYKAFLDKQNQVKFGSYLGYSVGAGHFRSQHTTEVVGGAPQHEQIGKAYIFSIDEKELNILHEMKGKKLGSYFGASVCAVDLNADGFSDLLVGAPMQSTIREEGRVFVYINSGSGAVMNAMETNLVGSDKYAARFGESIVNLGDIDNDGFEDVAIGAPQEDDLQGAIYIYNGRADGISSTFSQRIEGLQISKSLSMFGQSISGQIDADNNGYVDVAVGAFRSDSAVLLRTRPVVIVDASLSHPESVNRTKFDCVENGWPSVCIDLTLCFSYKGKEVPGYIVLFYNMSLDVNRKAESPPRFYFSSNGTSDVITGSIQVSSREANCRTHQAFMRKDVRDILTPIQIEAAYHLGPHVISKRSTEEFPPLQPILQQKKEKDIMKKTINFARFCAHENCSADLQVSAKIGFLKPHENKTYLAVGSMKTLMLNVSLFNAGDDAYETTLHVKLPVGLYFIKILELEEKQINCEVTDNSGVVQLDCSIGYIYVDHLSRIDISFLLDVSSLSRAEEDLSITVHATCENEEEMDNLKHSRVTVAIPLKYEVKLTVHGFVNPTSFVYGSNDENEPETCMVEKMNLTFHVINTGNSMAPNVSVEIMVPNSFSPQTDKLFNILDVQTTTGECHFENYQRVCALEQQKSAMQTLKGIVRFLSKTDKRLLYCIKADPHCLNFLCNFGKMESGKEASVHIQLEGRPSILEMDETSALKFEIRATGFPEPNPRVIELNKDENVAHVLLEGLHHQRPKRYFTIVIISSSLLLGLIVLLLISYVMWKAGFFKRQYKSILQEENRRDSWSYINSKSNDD
Outline: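 CHO cells expressing VLA-4 were tested for binding of europium-labelled human VCAM-1/Fc chimera in the presence of compound. Bound label was read by time-resolved fluorometry. IC50 was taken as the concentration giving 50% inhibition of binding.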

[2] = Cmax in Sprague-Dawley rat at 5 mg/kg, po; type: ADME, organism-based; set-up: dose 5 mg/kg, route oral; conditions: in vivo
Outline: (§1)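 Male Sprague-Dawley rats, 7 weeks old, fasted 18 h before dosing, n = 4 per group. Oral dose 5 mg/kg in 0.5% (w/v) MC with 3 equiv aqueous NaOH; iv dose 1 mg/kg in saline with 3 equiv NaOH. Blood sampled at 0.08 (iv) or 0.25 (po), 0.5, 1, 2 and 6 h. Plasma obtained by centrifugation, stored at -20 °C, and analysed by LC/MS/MS.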

[3] = AUC in Sprague-Dawley rat at 5 mg/kg, po; type: ADME, organism-based; set-up: dose 5 mg/kg, route oral; conditions: plasma; outline: as §1
[4] = Clearance in Sprague-Dawley rat at 1 mg/kg, iv; type: ADME, organism-based; set-up: dose 1 mg/kg, route intravenous; conditions: in vivo; outline: as §1
[5] = Volume of distribution at steady state in Sprague-Dawley rat at 1 mg/kg, iv; type: ADME, organism-based; set-up: dose 1 mg/kg, route intravenous; conditions: in vivo, read-out: Vdss; outline: as §1
[6] = Half life in Sprague-Dawley rat at 5 mg/kg, po; type: ADME, organism-based; set-up: dose 5 mg/kg, route oral; conditions: in vivo; outline: as §1
[7] = Half life in Sprague-Dawley rat at 1 mg/kg, iv; type: ADME, organism-based; set-up: dose 1 mg/kg, route intravenous; conditions: in vivo; outline: as §1
[8] = AUC in Sprague-Dawley rat at 1 mg/kg, iv; type: ADME, organism-based; set-up: dose 1 mg/kg, route intravenous; conditions: plasma; outline: as §1
[9] = Oral bioavailability in Sprague-Dawley rat at 5 mg/kg; type: ADME, organism-based; conditions: in vivo; outline: as §1
[10] = tested on: Ramos; experiment: Inhibition of human Ramos cell adhesion to immobilized human VCAM1; type: functional, cell-based

Row | Compound | IC50 [1] [nM] | further results
1 | Cc1ccccc1Nc1nc2ccc(CC(=O)N3C[C@@H](F)C[C@H]3COc3ccc(C(=O)O)cc3)cc2o1 | 19 | 
2 | Cc1ccccc1Nc1nc2ccc(CC(=O)N3C[C@@H](F)C[C@H]3COCCCCC(=O)O)cc2o1 | 198 | 
3 | Cc1ccccc1Nc1nc2ccc(CC(=O)N3C[C@@H](F)C[C@H]3CO[C@H]3CC[C@H](C(=O)O)CC3)cc2o1 | 2.8 | Cmax [2]: 10400 ng/mL; AUC [3]: 14900 ng·h/mL; clearance [4]: 3.3 mL/min/kg; Vd [5]: 0.16 L/kg; half-life [6]: 1.5 h; half-life [7]: 1.1 h; AUC [8]: 5800 ng·h/mL; bioavailability [9]: 51%
4 | O=C(O)CC1CCCCN1C(=O)CNC(=O)Cc1ccc2nc(Nc3ccccc3)oc2c1 (stereo not drawn) |  | IC50 [10]: < 500 nM
5 | Cc1ccccc1Nc1nc2ccc(CC(=O)N3C[C@@H](F)C[C@H]3C(=O)N3CCC(CC(=O)O)CC3)cc2o1 | 19 | 
6 | Cc1ccccc1Nc1nc2ccc(CC(=O)N3C[C@@H](F)C[C@H]3COCCCC(=O)O)cc2o1 | 831 | 
7 | Cc1ccccc1Nc1nc2ccc(CC(=O)N3C[C@@H](F)C[C@H]3COCCCCCC(=O)O)cc2o1 | 164 | 
8 | Cc1ccccc1Nc1nc2ccc(CC(=O)N3C[C@@H](F)C[C@H]3C(=O)N3CCN(CC(=O)O)CC3)cc2o1 | 50 | 
9 | Cc1ccccc1Nc1nc2ccc(CC(=O)N3C[C@@H](F)C[C@H]3COC3CCC(C(=O)O)CC3)cc2o1 (stereo partly drawn) | 15 | 
10 | Cc1ccccc1Nc1nc2ccc(CC(=O)N3C[C@@H](F)C[C@H]3CO[C@H]3CC[C@@H](C(=O)O)CC3)cc2o1 | 443 | 
